The values below come from ChEMBL document CHEMBL4028873, “The Discovery of a Dual TTK Protein Kinase/CDC2-Like Kinase (CLK2) Inhibitor for the Treatment of Triple Negative Breast Cancer Initiated from a Phenotypic Screen” (J Med Chem, 2017).

Structures are written as SMILES. Active and inactive are the calls of the source. No cut-off for these calls is given here.

Series [1] deals with Mus musculus. Kind of series: Toxicity in SCID mouse xenografted with human CAL51 cells assessed as loss in body weight at 10 mg/kg, iv administered every 3 days for 16 days relative to control. To be noted: in vivo. The format is organism-based.
A short description of series [2]: Volume of distribution at steady state in rat at 2 mg/kg, iv. The format is ADME, organism-based. To be noted: in vivo, read-out: Vdss.
Series [3] has as its target T1, Phosphatidylinositol 5-phosphate 4-kinase type-2 gamma (Homo sapiens) (UniProt Q8TBX8).
T1 sequence (whole entry): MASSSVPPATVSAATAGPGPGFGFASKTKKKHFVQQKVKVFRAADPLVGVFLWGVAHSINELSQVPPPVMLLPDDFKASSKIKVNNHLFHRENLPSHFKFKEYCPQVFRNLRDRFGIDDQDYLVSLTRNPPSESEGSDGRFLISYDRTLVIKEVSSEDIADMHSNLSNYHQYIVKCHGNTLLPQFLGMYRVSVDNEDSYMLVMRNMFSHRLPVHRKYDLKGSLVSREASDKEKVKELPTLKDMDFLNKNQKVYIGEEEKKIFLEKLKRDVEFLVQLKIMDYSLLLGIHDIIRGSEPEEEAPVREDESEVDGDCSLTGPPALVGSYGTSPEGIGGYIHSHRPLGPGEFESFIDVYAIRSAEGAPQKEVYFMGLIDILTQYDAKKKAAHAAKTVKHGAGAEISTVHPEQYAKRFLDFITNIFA
Kind of series: Binding affinity to PIP4K2C in human HCT116 cell lysate at 3 uM after 1 hr by LC-MS/MS analysis. The method in brief: (§1)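 ActivX KiNative cellular kinase profiling. HCT-116 cells were grown in RPMI-1640 with 10% FBS and exposed to compound at 3 μM for 1 h, with DMSO-only controls. Cells were then washed with ice-cold PBS, scraped, pelleted and stored at −80 °C. Kinase binding was reported as percent occupancy relative to the untreated controls.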

Series [4] concerns the target Dual specificity tyrosine-phosphorylation-regulated kinase 1A (Homo sapiens, UniProt Q13627). As to conditions: 3 uM.
Series [5] can be described thus: Mean residence time in rat at 2 mg/kg, iv. Format: ADME, organism-based. As to conditions: in vivo.
The test system of series [6] is CAL-51. The series is described as follows: Antiproliferative activity against human CAL51 cells assessed as reduction in cell viability incubated for 12 to 72 hrs followed by compound washout measured after 72 hrs by Cell-Titer Glo assay. Format: functional, cell-based. The essentials:
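Cal-51 seeded at 3000 cells/well, dosed next day (0.2% DMSO final), triplicate wells; exposure at 37 °C, 5% CO2 for 6, 12, 24, 48 or 72 h, then three medium washes and culture in fresh medium up to 72 h post treatment; viability read by CellTiter-Glo luminescence.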

Series [7] concerns the target Dual specificity tyrosine-phosphorylation-regulated kinase 1B (Homo sapiens, UniProt Q9Y463). Kind of series: Inhibition of full length human recombinant GST-tagged DYRK1B expressed in baculovirus by Z'-LYTE assay.
Series [8] relates to Mus musculus. Kind of series: Toxicity in SCID mouse xenografted with human CAL51 cells assessed as loss in body weight at 20 mg/kg, iv administered every 3 days for 16 days relative to control. The format is organism-based. As to conditions: in vivo. On the technique in general: Xenograft models place foreign cells or tissue in a host animal.
In series [9] the target is Voltage-gated inwardly rectifying potassium channel KCNH2 (Homo sapiens, UniProt Q12809). Kind of series: Inhibition of human ERG.
Series [10] relates to Mus musculus. Kind of series: Toxicity in SCID mouse xenografted with human CAL51 cells assessed as loss in body weight at 20 mg/kg, iv administered every 7 days for 16 days relative to control. To be noted: in vivo. Format: organism-based.
Series [11] addresses T2, Dual specificity tyrosine-phosphorylation-regulated kinase 3 (Homo sapiens, UniProt O43781).
T2 sequence (O43781 whole entry): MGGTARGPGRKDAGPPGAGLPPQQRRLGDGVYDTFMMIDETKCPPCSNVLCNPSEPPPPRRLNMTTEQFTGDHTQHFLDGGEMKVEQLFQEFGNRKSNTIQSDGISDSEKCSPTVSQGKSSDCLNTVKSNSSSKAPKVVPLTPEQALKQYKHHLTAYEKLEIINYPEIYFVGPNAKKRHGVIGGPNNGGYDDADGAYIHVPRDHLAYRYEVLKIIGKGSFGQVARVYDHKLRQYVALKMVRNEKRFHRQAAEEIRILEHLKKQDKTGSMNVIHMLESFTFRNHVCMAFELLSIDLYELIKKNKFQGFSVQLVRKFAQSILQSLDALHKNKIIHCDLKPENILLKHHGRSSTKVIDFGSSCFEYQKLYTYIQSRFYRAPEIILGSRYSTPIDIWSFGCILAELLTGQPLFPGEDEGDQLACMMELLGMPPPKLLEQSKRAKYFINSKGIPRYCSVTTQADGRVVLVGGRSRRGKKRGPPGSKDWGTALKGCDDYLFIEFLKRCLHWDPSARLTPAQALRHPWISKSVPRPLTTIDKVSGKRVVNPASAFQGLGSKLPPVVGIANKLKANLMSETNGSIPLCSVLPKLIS
The series is described as follows: Inhibition of human full length recombinant GST-tagged DYRK3 expressed in baculovirus by Z'-LYTE assay.

Series [12] has as its system CAL-51. The series is described as follows: Antiproliferative activity against human CAL51 cells xenografted in SCID mouse assessed as tumor growth inhibition at 20 mg/kg, iv administered every 7 days for 16 days relative to control. The format is functional. As to conditions: CAL-51, iv, read-out: TGI. The method in brief: (§2)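 Mice bearing tumors of about 125 mm3 randomized (n = 8−10/group) and given compound intravenously at the listed doses and schedules. Tumors measured twice weekly by digital caliper on long and short axes; volume = width² × length/2.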

Series [13] can be described thus: MRT in SCID mouse at 5 mg/kg, iv. To be noted: in vivo. The format is ADME, organism-based.
Another series concerns ZR-75-30. The series is described as follows: Antiproliferative activity against human ZR75-30 cells after 3 days by CellTiter-Glo assay. The format is cell-based. To be noted: zr-75-30, 72 h. The method in brief:
(§3)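 Cell lines kept in vendor-recommended growth media; 3-day compound exposure, then CellTiter-Glo luminescence read. Percent inhibition per concentration normalized to DMSO control, triplicate wells.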
On the technique in general: In ATP-based viability assays light output follows the ATP content of the culture.

The nature of series [14]: Clearance in SCID mouse at 5 mg/kg, iv. To be noted: in vivo. Format: ADME, organism-based.
Series [15] addresses Phosphorylase b kinase gamma catalytic chain, skeletal muscle/heart isoform (Homo sapiens, UniProt Q16816). The series is described as follows: Binding affinity to PHKG1 in human HCT116 cells at 3 uM after 1 hr by LC-MS/MS analysis relative to control. The format is cell-based. The method in brief:
as §1

In series [16] the target is T3, Dual specificity tyrosine-phosphorylation-regulated kinase 3 (Homo sapiens) (UniProt O43781).
T3 sequence (whole entry): T2 sequence (O43781 whole entry)
As to conditions: 3 uM.

Series [17] deals with T4, Phosphatidylinositol 5-phosphate 4-kinase type-2 gamma (Homo sapiens, UniProt Q8TBX8).
T4 sequence (Q8TBX8 whole entry): T1 sequence (whole entry)
The series is described as follows: Inhibition of PIP4K2C in human HCT116 cell lysate after 1 hr by LC-MS/MS analysis relative to control.

Series [18] concerns the target Dual specificity protein kinase CLK1 (Homo sapiens) (UniProt P49759). To be noted: 3 uM.
Series [19] concerns CAL-51. The series is described as follows: Antiproliferative activity against human CAL51 cells xenografted in SCID mouse assessed as tumor growth inhibition at 20 mg/kg, iv administered every 3 days for 16 days relative to control. Format: functional. To be noted: CAL-51, iv, read-out: TGI. The essentials:
as §2

Series [20] addresses c-Jun N-terminal kinase, JNK (Homo sapiens, UniProt P45983+P53779+P45984). Kind of series: Binding affinity to JNK1/JNK2/JNK3 in human HCT116 cell lysate at 3 uM after 1 hr by LC-MS/MS analysis. The method in brief:
as §1

Another series relates to MDA-MB-361. The series is described as follows: Antiproliferative activity against human MDA-MB-361 cells after 3 days by CellTiter-Glo assay. Format: cell-based. As to conditions: mda-mb-361, 72 h. The essentials:
as §3

Sequence of Phosphorylase b kinase gamma catalytic chain, skeletal muscle/heart isoform (Q16816 whole entry, looked up, canonical isoform): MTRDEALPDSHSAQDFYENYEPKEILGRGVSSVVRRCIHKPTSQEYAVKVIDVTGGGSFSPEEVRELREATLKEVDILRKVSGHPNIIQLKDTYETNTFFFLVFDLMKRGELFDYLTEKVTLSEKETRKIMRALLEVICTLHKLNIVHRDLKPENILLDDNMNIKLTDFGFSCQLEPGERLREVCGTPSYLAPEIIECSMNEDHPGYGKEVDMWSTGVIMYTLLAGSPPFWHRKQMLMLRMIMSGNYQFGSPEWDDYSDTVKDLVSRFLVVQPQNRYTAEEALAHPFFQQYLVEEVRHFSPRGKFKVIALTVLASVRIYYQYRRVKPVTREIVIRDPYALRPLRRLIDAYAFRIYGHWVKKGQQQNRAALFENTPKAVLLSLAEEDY
Sequence of Dual specificity protein kinase CLK1 (Homo sapiens) (P49759 whole entry, looked up): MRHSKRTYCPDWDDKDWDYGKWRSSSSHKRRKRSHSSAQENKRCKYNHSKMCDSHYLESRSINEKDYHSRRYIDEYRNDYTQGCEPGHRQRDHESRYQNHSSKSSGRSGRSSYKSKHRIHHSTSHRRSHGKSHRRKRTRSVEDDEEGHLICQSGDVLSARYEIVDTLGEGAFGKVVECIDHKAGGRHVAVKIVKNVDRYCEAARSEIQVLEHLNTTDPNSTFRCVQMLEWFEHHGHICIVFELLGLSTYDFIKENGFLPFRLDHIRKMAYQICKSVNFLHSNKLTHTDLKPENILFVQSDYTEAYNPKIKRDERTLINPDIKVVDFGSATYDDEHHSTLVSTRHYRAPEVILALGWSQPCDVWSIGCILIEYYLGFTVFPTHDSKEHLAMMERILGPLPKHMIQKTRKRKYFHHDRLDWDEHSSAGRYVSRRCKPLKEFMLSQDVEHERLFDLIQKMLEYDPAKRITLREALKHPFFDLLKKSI
Sequence of Voltage-gated inwardly rectifying potassium channel KCNH2 (Q12809 whole entry): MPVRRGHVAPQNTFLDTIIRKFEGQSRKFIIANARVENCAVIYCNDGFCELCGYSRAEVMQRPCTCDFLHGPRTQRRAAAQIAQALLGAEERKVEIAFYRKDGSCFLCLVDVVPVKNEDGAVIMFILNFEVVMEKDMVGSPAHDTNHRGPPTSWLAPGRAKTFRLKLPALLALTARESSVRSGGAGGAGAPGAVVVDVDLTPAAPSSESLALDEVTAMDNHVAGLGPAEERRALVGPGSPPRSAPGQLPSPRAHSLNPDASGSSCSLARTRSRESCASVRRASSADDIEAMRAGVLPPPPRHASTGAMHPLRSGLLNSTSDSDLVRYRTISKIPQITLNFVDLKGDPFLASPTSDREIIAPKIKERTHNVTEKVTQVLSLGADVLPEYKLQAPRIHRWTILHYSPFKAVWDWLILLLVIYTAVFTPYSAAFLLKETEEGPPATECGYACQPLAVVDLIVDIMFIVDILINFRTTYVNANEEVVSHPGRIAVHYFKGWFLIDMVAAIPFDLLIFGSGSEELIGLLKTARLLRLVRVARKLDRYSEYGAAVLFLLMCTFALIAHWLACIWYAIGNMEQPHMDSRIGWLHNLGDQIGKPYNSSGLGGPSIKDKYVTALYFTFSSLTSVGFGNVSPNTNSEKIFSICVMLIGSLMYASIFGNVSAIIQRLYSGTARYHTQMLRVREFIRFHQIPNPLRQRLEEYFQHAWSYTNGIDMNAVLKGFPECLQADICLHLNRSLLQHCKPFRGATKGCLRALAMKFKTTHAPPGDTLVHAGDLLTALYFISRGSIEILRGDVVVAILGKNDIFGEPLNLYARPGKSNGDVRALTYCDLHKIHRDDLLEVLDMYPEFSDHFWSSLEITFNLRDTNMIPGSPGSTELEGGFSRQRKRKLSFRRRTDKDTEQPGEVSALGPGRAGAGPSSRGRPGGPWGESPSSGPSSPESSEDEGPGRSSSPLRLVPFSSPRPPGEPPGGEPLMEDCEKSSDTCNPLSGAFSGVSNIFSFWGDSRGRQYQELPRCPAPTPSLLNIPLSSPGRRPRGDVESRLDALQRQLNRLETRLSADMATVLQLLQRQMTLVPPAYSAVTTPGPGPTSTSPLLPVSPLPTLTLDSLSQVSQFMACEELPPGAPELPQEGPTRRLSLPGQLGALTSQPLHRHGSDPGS
Sequence of Dual specificity tyrosine-phosphorylation-regulated kinase 1B (Q9Y463 whole entry): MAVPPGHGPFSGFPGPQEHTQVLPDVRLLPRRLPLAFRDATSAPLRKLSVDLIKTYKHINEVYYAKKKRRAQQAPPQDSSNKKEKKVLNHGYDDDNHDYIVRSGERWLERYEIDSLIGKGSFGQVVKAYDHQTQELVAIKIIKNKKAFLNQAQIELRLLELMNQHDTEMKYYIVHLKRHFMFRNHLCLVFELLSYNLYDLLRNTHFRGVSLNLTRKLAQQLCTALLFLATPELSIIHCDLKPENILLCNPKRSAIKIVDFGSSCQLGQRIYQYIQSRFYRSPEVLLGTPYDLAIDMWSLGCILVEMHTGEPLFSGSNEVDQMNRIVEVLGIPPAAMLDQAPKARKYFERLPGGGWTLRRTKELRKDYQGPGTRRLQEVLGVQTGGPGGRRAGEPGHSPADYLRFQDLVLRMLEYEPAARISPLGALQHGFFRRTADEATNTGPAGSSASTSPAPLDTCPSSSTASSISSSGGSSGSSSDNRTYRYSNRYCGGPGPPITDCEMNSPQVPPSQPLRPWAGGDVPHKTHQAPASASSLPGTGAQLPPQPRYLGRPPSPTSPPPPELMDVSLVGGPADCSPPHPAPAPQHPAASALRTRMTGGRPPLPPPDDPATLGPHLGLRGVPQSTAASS

For `CNC(=O)c1ccc(Nc2nc(OC3CCCC3)c3c(-c4ccc5nc(C)oc5c4)c[nH]c3n2)c(OC)c1`, the Activity is 5% in the series with Mus musculus [1]; more than 75% in [3]; 17% in the series on Mus musculus [8]; “Non-Toxic” with Mus musculus [10]; “Non-Toxic” in the series on ZR-75-30; 26% in series [15]. In addition, the figures for the Activity (in series [20]; with MDA-MB-361) were more than 75% and “Non-Toxic”, respectively. In [2], the Vd is 2.3 L/kg. For the same compound, the inhibition in [4], in [16] and in [18] was more than 80% each time. Moreover, the MRT in [5] stood at 4.1 h; in [13], 5.2 h. Also, the result in the series with CAL-51 [6] was Active. Further, the IC50 in series [7] was 157 nM; in [9] it was more than 33000 nM; in [11], 99 nM; in series [17] it was 1300 nM. For the same compound, the inhibition in vivo at 20 mg/kg in the series with CAL-51 [12] amounted to 70%; in the series with CAL-51 [19] it was 71%. The clearance in series [14] turned out to be 8.48 mL/min/kg.

A word on the inhibition: it is the relative decrease from the control value, in per cent. A high value points to strong suppression. Usually MRT stands for a mean duration of stay, worked out from the concentration-time curve. As a reminder, the IC50 is the concentration that gives 50% inhibition. A word on the clearance: it is the volume of plasma or blood freed of the substance per unit of time.
